Results on 29 compounds are retold here after ChEMBL document CHEMBL1144191, “Synthesis and evaluation of a spiro-isobenzofuranone class of histamine H3 receptor inverse agonists” (Bioorg Med Chem Lett, 2008).

The target of one data set is Histamine H3 receptor (Homo sapiens, UniProt Q9Y5N1). Kind of data set: Inverse agonist activity at human cloned histamine H3 receptor assessed as inhibition of (R)-alpha-methylhistamine-induced [35S]GTPgammaS binding. Type of data set: functional. An outline of the steps: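 [35S]GTPγS binding assay in membranes isolated from cells transfected with cloned human H3 receptors.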
On the technique in general: GTPγS is a poorly hydrolysed GTP analogue; its binding reports G protein activation.

Another data set concerns the target Histamine H2 receptor (Homo sapiens, UniProt P25021). The data set is described as follows: Inhibition of histamine H2 receptor.
Another data set concerns the target Histamine H4 receptor (Homo sapiens, UniProt Q9H3N8). The data set is described as follows: Inhibition of histamine H4 receptor.
The nature of data set [1]: Volume of distribution at steady state in Sprague-Dawley rat at 1 mg/kg, iv. The following applies: in vivo, read-out: Vdss. Also on record: dose 1 mg/kg, route intravenous. Type of data set: ADME, organism-based. The method in brief: (§1)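 Sprague-Dawley rats, n = 3, mean values reported; dosed iv at 1 mg/kg or orally at 3 mg/kg. Parameters derived from the plasma profile: half-life, Vdss, plasma clearance (iv), Tmax, Cmax and oral bioavailability (po).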

Data set [2] deals with Brain. The data set is described as follows: Drug concentration in Sprague-Dawley rat brain at 10 mg/kg, po after 2 hrs. Type of data set: ADME, organism-based. Further details: dose 10 mg/kg, route oral. To be noted: in vivo. The method in brief: (§2)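 SD rats, n = 3 (mean), dosed orally at 10 mg/kg. Plasma, brain and cerebrospinal fluid levels measured at 2 h post-dose; brain expressed as nmol/g, plasma and CSF as µM.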

Data set [3] can be described thus: Plasma clearance in Sprague-Dawley rat at 1 mg/kg, iv. Further details: dose 1 mg/kg, route intravenous. The data set is classed as ADME, organism-based. The method in brief:
as §1

Data set [4] is described as follows: Tmax in Sprague-Dawley rat at 3 mg/kg, po. The data set is classed as ADME, organism-based. Further details: dose 3 mg/kg, route oral. The following applies: in vivo. The method in brief:
as §1

The nature of data set [5]: Bioavailability in Sprague-Dawley rat at 3 mg/kg, po. The data set is classed as ADME, organism-based. The following applies: in vivo. An outline of the steps: as §1
Data set [6] is described as follows: Plasma concentration in Sprague-Dawley rat at 10 mg/kg, po after 2 hrs. The data set is classed as ADME, organism-based. Further details: dose 10 mg/kg, route oral. To be noted: read-out: Drug uptake. An outline of the steps: as §2
The nature of data set [7]: Drug concentration in Sprague-Dawley rat cerebrospinal fluid at 10 mg/kg, po after 2 hrs. Type of data set: ADME, organism-based. Further details: dose 10 mg/kg, route oral. The following applies: read-out: Drug uptake. The method in brief: as §2
The nature of data set [8]: Metabolic stability in cryopreserved human hepatocytes assessed as hepatic clearance by serum incubation method. The data set is classed as ADME, cell-based, Liver, Hepatocyte. The method in brief: (§3)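 Hepatic clearance estimated by the serum incubation method in human and rat hepatocytes, expressed as mL/min/kg.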
The next data set deals with Histamine H1 receptor (Homo sapiens, UniProt P35367). The data set is described as follows: Inhibition of histamine H1 receptor.
Data set [9] in a line: Cmax in Sprague-Dawley rat at 3 mg/kg, po. The data set is classed as ADME, organism-based. Also on record: dose 3 mg/kg, route oral. The following applies: in vivo. The method in brief:
as §1

Data set [10] in a line: Half life in Sprague-Dawley rat at 1 mg/kg, iv. The data set is classed as ADME, organism-based. Further details: dose 1 mg/kg, route intravenous. The following applies: in vivo. The method in brief: as §1
Data set [11] can be described thus: Half life in Sprague-Dawley rat at 3 mg/kg, po. Type of data set: ADME, organism-based. Further details: dose 3 mg/kg, route oral. To be noted: in vivo. An outline of the steps:
as §1

The nature of data set [12]: Metabolic stability in cryopreserved rat hepatocytes assessed as hepatic clearance by serum incubation method. Type of data set: ADME, cell-based, Liver, Hepatocyte. An outline of the steps:
as §3

Data set [13] is described as follows: Plasma concentration in Sprague-Dawley rat at 1 mg/kg, iv after 10 mins. The data set is classed as ADME, organism-based. Also on record: dose 1 mg/kg, route intravenous. To be noted: read-out: Drug uptake. The method in brief: (§4)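 SD rats, n = 3 (mean), dosed iv at 1 mg/kg. Plasma, brain and CSF levels measured 10 min after dosing; brain expressed as nmol/g, plasma and CSF as µM.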

In data set [14] the target is Voltage-gated inwardly rectifying potassium channel KCNH2 (Homo sapiens, UniProt Q12809). The data set is described as follows: Displacement of [35S]N-[(4R)-1'-[(2R)-6-cyano-1,2,3,4-tetrahydro-2-naphthalenyl]-3,4-dihydro-4-hydroxyspiro[2H-1-benzopyran-2,4'-piperidin]-6-yl]methanesulfonamide from human ERG in HEK293 cells. The data set is classed as cell-based. Background: Displacement assays read how much labelled ligand stays bound in the presence of the test substance.

The test system of data set [15] is LLC-PK1. Kind of data set: Ratio of permeability from basolateral to apical over apical to basolateral side of pig LLC-PK1 cells transfected with mouse MDR1a by P-gp transport assay. The data set is classed as ADME, cell-based, Sus scrofa. The method in brief:
(§5)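 Transcellular transport measured across LLC-PK1 cell monolayers transfected with human MDR1 or mouse mdr1a. Ratio computed as (B-to-A)/(A-to-B) permeability; mean of n ≥ 3. Ratio above 3.0 taken to indicate a P-gp substrate.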

Data set [16] has as its system LLC-PK1. Kind of data set: Ratio of permeability from basolateral to apical over apical to basolateral side of pig LLC-PK1 cells transfected with human MDR1 by P-gp transport assay. The data set is classed as ADME, cell-based, Sus scrofa. An outline of the steps:
as §5

In data set [17] the test system is Brain. Kind of data set: Drug concentration in Sprague-Dawley rat brain at 1 mg/kg, iv after 10 mins. Also on record: dose 1 mg/kg, route intravenous. The following applies: in vivo. Type of data set: ADME, organism-based. An outline of the steps:
as §4

Data set [18] in a line: Drug concentration in Sprague-Dawley rat cerebrospinal fluid at 1 mg/kg, iv after 10 mins. Type of data set: ADME, organism-based. Further details: dose 1 mg/kg, route intravenous. To be noted: read-out: Drug uptake. The method in brief:
as §4

Each structure is given as a SMILES string.

Sequence of Histamine H3 receptor (Q9Y5N1 whole entry): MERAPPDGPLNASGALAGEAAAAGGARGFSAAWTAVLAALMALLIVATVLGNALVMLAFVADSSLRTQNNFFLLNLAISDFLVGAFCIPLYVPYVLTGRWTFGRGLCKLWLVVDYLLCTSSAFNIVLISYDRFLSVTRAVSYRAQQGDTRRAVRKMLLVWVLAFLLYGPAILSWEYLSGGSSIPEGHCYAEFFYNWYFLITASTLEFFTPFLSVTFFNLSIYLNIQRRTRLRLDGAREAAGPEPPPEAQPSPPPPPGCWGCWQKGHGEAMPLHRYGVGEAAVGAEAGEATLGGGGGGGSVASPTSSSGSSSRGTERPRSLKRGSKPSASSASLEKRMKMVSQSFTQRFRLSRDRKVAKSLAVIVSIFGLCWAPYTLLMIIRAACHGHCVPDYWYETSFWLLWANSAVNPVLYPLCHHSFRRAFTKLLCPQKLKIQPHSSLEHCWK
Sequence of Histamine H1 receptor (P35367 whole entry): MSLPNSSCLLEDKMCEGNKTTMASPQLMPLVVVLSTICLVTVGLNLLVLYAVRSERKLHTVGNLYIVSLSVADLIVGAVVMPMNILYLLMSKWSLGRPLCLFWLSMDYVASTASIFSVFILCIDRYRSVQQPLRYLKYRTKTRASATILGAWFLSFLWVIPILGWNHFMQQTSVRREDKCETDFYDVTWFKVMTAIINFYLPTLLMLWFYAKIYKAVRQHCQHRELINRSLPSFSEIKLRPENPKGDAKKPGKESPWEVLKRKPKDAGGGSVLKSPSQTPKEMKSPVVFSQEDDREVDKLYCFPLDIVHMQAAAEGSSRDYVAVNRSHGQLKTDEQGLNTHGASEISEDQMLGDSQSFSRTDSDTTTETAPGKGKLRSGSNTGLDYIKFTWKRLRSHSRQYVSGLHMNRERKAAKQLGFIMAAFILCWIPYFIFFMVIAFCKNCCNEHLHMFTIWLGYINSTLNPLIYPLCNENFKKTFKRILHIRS
Sequence of Histamine H4 receptor (Q9H3N8 whole entry): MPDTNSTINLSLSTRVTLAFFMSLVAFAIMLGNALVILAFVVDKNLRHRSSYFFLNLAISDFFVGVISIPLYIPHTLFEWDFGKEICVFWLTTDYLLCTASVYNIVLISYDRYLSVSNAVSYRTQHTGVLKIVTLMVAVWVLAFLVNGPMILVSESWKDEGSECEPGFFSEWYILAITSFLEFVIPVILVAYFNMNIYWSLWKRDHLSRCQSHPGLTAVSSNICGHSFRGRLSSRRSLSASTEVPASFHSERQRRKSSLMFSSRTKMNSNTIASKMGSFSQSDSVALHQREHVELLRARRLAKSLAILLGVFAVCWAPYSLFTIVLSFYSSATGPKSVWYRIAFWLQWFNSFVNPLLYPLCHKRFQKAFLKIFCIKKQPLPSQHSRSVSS
Sequence of Histamine H2 receptor (P25021 whole entry): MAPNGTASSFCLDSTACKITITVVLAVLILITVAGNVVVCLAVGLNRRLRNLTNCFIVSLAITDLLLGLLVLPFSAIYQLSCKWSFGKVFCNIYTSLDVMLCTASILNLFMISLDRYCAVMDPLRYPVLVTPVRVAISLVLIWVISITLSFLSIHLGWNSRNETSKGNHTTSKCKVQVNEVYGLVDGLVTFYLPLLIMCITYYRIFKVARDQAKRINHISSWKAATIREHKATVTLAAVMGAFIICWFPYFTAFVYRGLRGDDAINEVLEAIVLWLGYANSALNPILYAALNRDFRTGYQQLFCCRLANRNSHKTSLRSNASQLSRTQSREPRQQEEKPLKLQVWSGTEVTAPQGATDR
Sequence of Voltage-gated inwardly rectifying potassium channel KCNH2 (Q12809 whole entry): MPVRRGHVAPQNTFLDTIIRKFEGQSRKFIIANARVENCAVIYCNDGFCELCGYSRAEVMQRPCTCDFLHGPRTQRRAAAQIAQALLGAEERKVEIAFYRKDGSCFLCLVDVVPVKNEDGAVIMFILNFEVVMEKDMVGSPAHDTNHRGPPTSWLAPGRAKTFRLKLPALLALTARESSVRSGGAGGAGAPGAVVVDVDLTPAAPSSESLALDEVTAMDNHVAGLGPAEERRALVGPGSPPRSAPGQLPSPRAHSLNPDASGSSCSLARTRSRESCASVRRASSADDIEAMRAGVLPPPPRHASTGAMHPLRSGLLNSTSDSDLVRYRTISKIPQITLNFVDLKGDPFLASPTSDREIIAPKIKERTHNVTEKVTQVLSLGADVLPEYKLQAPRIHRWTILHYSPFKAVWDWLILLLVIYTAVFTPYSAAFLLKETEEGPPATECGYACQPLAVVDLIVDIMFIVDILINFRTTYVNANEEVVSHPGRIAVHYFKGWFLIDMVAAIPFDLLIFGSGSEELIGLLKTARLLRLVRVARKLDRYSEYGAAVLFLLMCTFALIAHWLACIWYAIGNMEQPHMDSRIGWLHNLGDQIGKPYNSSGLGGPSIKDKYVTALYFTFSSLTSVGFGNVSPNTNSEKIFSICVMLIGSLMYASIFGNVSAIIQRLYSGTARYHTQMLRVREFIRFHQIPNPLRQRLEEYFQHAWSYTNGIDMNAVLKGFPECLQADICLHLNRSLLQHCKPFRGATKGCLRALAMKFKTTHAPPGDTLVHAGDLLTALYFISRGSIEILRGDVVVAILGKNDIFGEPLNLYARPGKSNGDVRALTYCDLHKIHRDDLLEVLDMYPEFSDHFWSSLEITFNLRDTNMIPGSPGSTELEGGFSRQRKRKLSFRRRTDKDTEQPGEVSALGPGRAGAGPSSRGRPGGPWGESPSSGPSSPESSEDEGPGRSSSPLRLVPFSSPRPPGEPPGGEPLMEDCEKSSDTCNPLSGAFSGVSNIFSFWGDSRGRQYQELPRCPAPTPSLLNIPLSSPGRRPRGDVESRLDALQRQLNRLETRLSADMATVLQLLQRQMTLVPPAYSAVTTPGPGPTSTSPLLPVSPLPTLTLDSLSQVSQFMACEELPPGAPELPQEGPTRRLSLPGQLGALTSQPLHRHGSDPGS

What is called IC50 is the concentration that inhibits the measured activity by half. For the compound `CN(CCN1CCCCC1)C(=O)N1CCC(C#N)(c2ccccc2)CC1`, the IC50 at Histamine H3 receptor is 267 nM.
With `CN(CCN1CCCCC1)C(=O)N1CCC2(CC1)OC(=O)c1ccccc12`, on Histamine H3 receptor, the IC50 was found to be 21 nM.
The same measure, in the same setting: then `CN(CCN1CCCCC1)C(=O)N1CCC2(CC1)OCc1ccccc12`, with 387 nM; and `COc1cccc2c1[C@]1(CC[C@@H](C(=O)N(C)CCN3CCCCC3)CC1)OC2=O`, with 3.6 nM; and `CN(CCN1CCCCC1)C(=O)N1CCC(Cc2ccccc2)CC1`, with 393 nM.
For `CN(CCN1CCCCC1)C(=O)N1CCN(c2ccccc2Cl)CC1`, on Histamine H3 receptor, the IC50 is greater than 1000 nM.
Turning to `CN(CCN1CCCCC1)C(=O)N1CCN(c2cccc(Cl)c2)CC1`, the IC50 at Histamine H3 receptor stood at 297 nM.
On the same count and under the same terms, then `CN(CCN1CCCCC1)C(=O)N1CCC2(CC1)Cc1ccccc1C(=O)O2`, with 380 nM; and `CN(CCN1CCCCC1)C(=O)N1CCC(c2cccc3ccccc23)CC1`, with 343 nM.
For the compound `CN(CCN1CCCCC1)C(=O)N1CCC(c2ccccc2)CC1`, the IC50 at Histamine H3 receptor is 893 nM.
As to `CN(CCN1CCCCC1)C(=O)N1CCC(O)(c2ccccc2)CC1`, the IC50 on Histamine H3 receptor is greater than 1000 nM.
On to `CN(CCN1CCCCC1)C(=O)N1CCN(c2ccccc2)CC1`, for which, at Histamine H3 receptor, the IC50 was found to be 506 nM.
`CN(CCN1CCCCC1)C(=O)N1CCN(c2ccc(Cl)cc2)CC1`: on Histamine H3 receptor, the IC50 turned out to be 160 nM.
Regarding `CN(CCN1CCCCC1)C(=O)N1CCC(C(C)(C)C)CC1`, the IC50 at Histamine H3 receptor is greater than 1000 nM.
For `CN(CCN1CCCCC1)C(=O)N1CCC2(CC1)NC(=O)c1ccccc1N2`, at Histamine H3 receptor, the IC50 is 560 nM.
On to `CN(CCN1CCCCC1)C(=O)N1CCC(c2ccc3ccccc3c2)CC1`, for which, on Histamine H3 receptor, the IC50 is 110 nM.
On to `CN(CCN1CCCCC1)C(=O)N1CCC2(CC1)CC(=O)c1ccccc1O2`, for which the IC50 on Histamine H3 receptor was 68 nM.
As for `CN(CCN1CCCCC1)C(=O)N1CCC2(CC1)c1ccccc1C(=O)N2C`, at Histamine H3 receptor, the IC50 was 45 nM.
On to `CN(CCN1CCCCC1)C(=O)N1CCC2(CC1)Cc1ccccc1C2`, for which the IC50 on Histamine H3 receptor is 530 nM.
Consider `CN(CCN1CCCCC1)C(=O)N1CCc2ccccc2C1`, for which the IC50 at Histamine H3 receptor is 680 nM.
The same measure, in the same setting: then `CN(CCN1CCCCC1)C(=O)N1CCC2(CC1)NC(=O)c1ccccc12`, with 53 nM; and `CN(CCN1CCCCC1)C(=O)N1CCC(C(=O)c2ccccc2)CC1`, with 237 nM; and `COc1ccc2c(c1)[C@]1(CC[C@@H](C(=O)N(C)CCN3CCCCC3)CC1)OC2=O`, with 18 nM.
The clearance is the volume of plasma or blood freed of the substance per unit of time. Lower therefore signals inefficient removal. A word on the Tmax: it is the time at which the peak concentration occurs. As a reminder, the bioavailability is the share of a dose that reaches the circulation, judged against a reference dose that is usually intravenous. A low value points to poor availability. As usually defined, the Cmax is the peak of the concentration-time curve. The half-life is the time needed for the level to fall by half in the phase considered. Low readings indicate rapid decline, high ones slow decline. Regarding `COc1ccc2c(c1)C(=O)O[C@]21CC[C@H](C(=O)N(C)CCN2CCCCC2)CC1`, the IC50 is greater than 10000 nM against Histamine H2 receptor, 0.54 nM at Histamine H3 receptor, greater than 10000 nM against Histamine H4 receptor and greater than 10000 nM on Histamine H1 receptor. Further, the Vd in [1] is 7.2 L/kg. In addition, the Drug uptake with Brain [2] is listed as 0.48 nmol/g. In addition, the clearance in data set [3] worked out at 74 mL/min/kg. In addition, the Tmax in data set [4] worked out at 0.3 h. This compound also had a bioavailability in [5] of 7%. In addition, the concentration at 2 h in [6] came out at 270 nM; in data set [7], 58 nM. Further, the CLhep predicted was 18 mL/min/kg in [8] and 54 mL/min/kg in data set [12]. In data set [9], this compound showed a Cmax of 60 nM. Further, the half-life in data set [10] and in data set [11] was 1.4 h throughout.
Regarding `CN(CCN1CCCCC1)C(=O)[C@H]1CC[C@@]2(CC1)OC(=O)c1ccccc12`, the 50% inhibitory concentration (IC50) at Histamine H2 receptor is greater than 10000 nM; at Histamine H3 receptor it was 0.72 nM; at Histamine H4 receptor, greater than 10000 nM; in data set [14], greater than 10000 nM; on Histamine H1 receptor, greater than 10000 nM. Moreover, the concentration at 10 min was found to be 1500 nM in [13] and 370 nM in data set [18]. This compound registered a clearance in data set [3] of 97 mL/min/kg. Further, the CLhep predicted in data set [8] was 18 mL/min/kg; in data set [12], 59 mL/min/kg. In addition, the Ratio amounted to 2 in the data set on LLC-PK1 [15] and 1.2 in the data set on LLC-PK1 [16]. In addition, in the data set with Brain [17], the Drug uptake is 2.4 nmol/g.
For the compound `CN(CCN1CCCCC1)C(=O)N1CCC2(CC1)CC(=O)c1ccccc12`, on Histamine H3 receptor, the IC50 came out at 43 nM.
Turning to `CN(CCN1CCCCC1)C(=O)N1CCC2(CC1)NC(=O)Cc1ccccc12`, the IC50 on Histamine H3 receptor was found to be 783 nM.
As to `CN(CCN1CCCCC1)C(=O)N1CCC2(CC1)OC(=O)Nc1ccccc12`, on Histamine H3 receptor, the IC50 was greater than 1000 nM.
Consider `CN(CCN1CCCCC1)C(=O)N1CCC(c2ccccc2)(c2ccccc2)CC1`, for which the IC50 on Histamine H3 receptor worked out at 98 nM.
